According to ChEMBL document CHEMBL1275561, “In vitro activities of doripenem, a new broad-spectrum carbapenem, against recently collected clinical anaerobic isolates, with emphasis on the Bacteroides fragilis group” (2008):
Converted amounts (≈) assume the structure as drawn.

What was measured:
Format in all cases: functional
[1] = test system: Parabacteroides distasonis; assay: Antimicrobial activity against Bacteroides distasonis by agar dilution method
How it was run: (§1)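 CLSI agar dilution on enriched brucella agar (5% lysed defibrinated sheep blood, 1 μg/ml vitamin K1), with drug plates made on the test day. Log-phase cells were adjusted to 0.5 McFarland, and about 10^5 CFU/spot was delivered by Steers replicator. Plates were incubated anaerobically at 37°C for 48 h. MIC was the lowest concentration giving a marked growth change versus the control plate. Controls were B. fragilis ATCC 25285 and B. thetaiotaomicron ATCC 29741.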

Bacteroides caccae [2] = assay: Antimicrobial activity against Bacteroides caccae assessed as resistant isolates by agar dilution method
How it was run: (§2)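 CLSI agar dilution on enriched brucella agar (5% lysed defibrinated sheep blood, 1 μg/ml vitamin K1), plates made on test day. Log-phase inocula adjusted to 0.5 McFarland; about 10^5 CFU/spot by Steers replicator. Incubated anaerobically at 37°C for 48 h. MIC was the lowest concentration giving a marked change in growth versus the drug-free control plate. Resistance rates used CLSI anaerobe breakpoints. Controls were B. fragilis ATCC 25285 and B. thetaiotaomicron ATCC 29741.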

Bacteroides caccae [3] = assay: Antimicrobial activity against Bacteroides caccae by agar dilution method; how it was run: as §1
[4] = test system: Parabacteroides distasonis; assay: Antimicrobial activity against Bacteroides distasonis assessed as resistant isolates by agar dilution method; how it was run: as §2
Bacteroides fragilis [5] = assay: Antimicrobial activity against Bacteroides fragilis by agar dilution method; how it was run: as §1
Bacteroides fragilis [6] = assay: Antimicrobial activity against Bacteroides fragilis assessed as resistant isolates by agar dilution method; how it was run: as §2
Bacteroides ovatus [7] = assay: Antimicrobial activity against Bacteroides ovatus by agar dilution method; how it was run: as §1
Bacteroides ovatus [8] = assay: Antimicrobial activity against Bacteroides ovatus assessed as resistant isolates by agar dilution method; how it was run: as §2
[9] = test system: Bacteroides thetaiotaomicron; assay: Antimicrobial activity against Bacteroides thetaiotaomicron by agar dilution method; how it was run: as §1
[10] = test system: Bacteroides thetaiotaomicron; assay: Antimicrobial activity against Bacteroides thetaiotaomicron assessed as resistant isolates by agar dilution method; how it was run: as §2
Bacteroides uniformis [11] = assay: Antimicrobial activity against Bacteroides uniformis by agar dilution method; how it was run: as §1
Bacteroides uniformis [12] = assay: Antimicrobial activity against Bacteroides uniformis assessed as resistant isolates by agar dilution method; how it was run: as §2
Phocaeicola vulgatus [13] = assay: Antimicrobial activity against Bacteroides vulgatus by agar dilution method; how it was run: as §1
Phocaeicola vulgatus [14] = assay: Antimicrobial activity against Bacteroides vulgatus assessed as resistant isolates by agar dilution method; how it was run: as §2
Bacteroides eggerthii [15] = assay: Antimicrobial activity against Bacteroides eggerthii by agar dilution method; how it was run: as §1
Bacteroides eggerthii [16] = assay: Antimicrobial activity against Bacteroides eggerthii assessed as resistant isolates by agar dilution method; how it was run: as §2
Parabacteroides merdae [17] = assay: Antimicrobial activity against Bacteroides merdae by agar dilution method; how it was run: as §1
Parabacteroides merdae [18] = assay: Antimicrobial activity against Bacteroides merdae assessed as resistant isolates by agar dilution method; how it was run: as §2
Bacteroides nordii [19] = assay: Antimicrobial activity against Bacteroides nordii by agar dilution method; how it was run: as §1
Bacteroides nordii [20] = assay: Antimicrobial activity against Bacteroides nordii assessed as resistant isolates by agar dilution method; how it was run: as §2
Clostridioides difficile = assay: Antimicrobial activity against Clostridium difficile by agar dilution method
Clostridium perfringens = assay: Antimicrobial activity against Clostridium perfringens by agar dilution method
[Clostridium] innocuum [21] = Antimicrobial activity against Clostridium innocuum by agar dilution method
[Clostridium] innocuum [22] = Antimicrobial activity against Clostridium innocuum assessed as resistant isolates by agar dilution method; conditions: pooled result: one value given for 4 cell lines, strains, targets or settings
[23] = test system: Clostridium paraputrificum; assay: Antimicrobial activity against Clostridium paraputrificum by agar dilution method
Clostridium subterminale = assay: Antimicrobial activity against Clostridium subterminale by agar dilution method
Clostridium tertium = assay: Antimicrobial activity against Clostridium tertium by agar dilution method
Finegoldia magna [24] = assay: Antimicrobial activity against Finegoldia magna by agar dilution method
How it was run: (§3)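 Gram-positive anaerobes were tested by CLSI agar dilution on brucella agar enriched with 5% lysed defibrinated sheep blood and 1 μg/ml vitamin K1. Inoculum was log-phase growth at 0.5 McFarland, about 10^5 CFU/spot by replicator. Incubation was anaerobic, 37°C, 48 h. MIC was the lowest concentration with a marked growth change versus the drug-free plate. Eubacterium lentum ATCC 43055 was the control, and tests were repeated if it fell outside the CLSI range.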

Finegoldia magna [25] = assay: Antimicrobial activity against Finegoldia magna assessed as resistant isolates by agar dilution method
How it was run: (§4)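 Agar dilution following CLSI on brucella agar with 5% lysed defibrinated sheep blood and 1 μg/ml vitamin K1, plates made on test day. Log-phase cells at 0.5 McFarland, about 10^5 CFU/spot by Steers replicator, 48 h anaerobic at 37°C. MIC read as the lowest concentration causing a marked growth change versus control. Resistance counted by CLSI anaerobe breakpoints. Eubacterium lentum ATCC 43055 served as control.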

[26] = test system: Peptoniphilus asaccharolyticus; assay: Antimicrobial activity against Peptoniphilus asaccharolyticus by agar dilution method; how it was run: as §3
[27] = test system: Peptoniphilus asaccharolyticus; assay: Antimicrobial activity against Peptoniphilus asaccharolyticus assessed as resistant isolates by agar dilution method; conditions: pooled result: one value given for 4 cell lines, strains, targets or settings; how it was run: as §4
Parvimonas micra = assay: Antimicrobial activity against Micromonas micros by agar dilution method; how it was run: as §3
Anaerococcus prevotii = assay: Antimicrobial activity against Anaerococcus prevotii by agar dilution method; how it was run: as §3
Peptostreptococcus sp. = assay: Antimicrobial activity against Peptostreptococcus sp. by agar dilution method
How it was run: (§5)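 Log-phase isolates were adjusted to 0.5 McFarland, and about 10^5 CFU/spot was delivered by Steers replicator. Plates were incubated anaerobically at 37°C for 48 h. MIC was the lowest concentration giving a marked growth change versus the control plate. Eubacterium lentum ATCC 43055 was the QC strain, with repeats when out of range.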

Cutibacterium acnes [28] = assay: Antimicrobial activity against Propionibacterium acnes by agar dilution method; how it was run: as §5
Cutibacterium acnes [29] = assay: Antimicrobial activity against Propionibacterium acnes assessed as resistant isolates by agar dilution method; how it was run: as §4
Propionibacterium [30] = assay: Antimicrobial activity against Propionibacterium sp. by agar dilution method; how it was run: as §5
Propionibacterium [31] = assay: Antimicrobial activity against Propionibacterium sp. assessed as resistant isolates by agar dilution method; how it was run: as §4

Q: How did the MIC50 [1] turn out when C[C@@H](O)[C@H]1C(=O)N2C(C(=O)O)=C(S[C@@H]3CN[C@H](C(=O)N(C)C)C3)[C@H](C)[C@H]12 [MEROPENEM] was run?
A: Its MIC50 is 1 µg/mL (≈ 2.61 µM).

Q: What about the MIC90 [1] of the same molecule?
A: Its MIC90 is 2 µg/mL (≈ 5.22 µM).

Q: What about the Activity (Bacteroides caccae [2]) of the same molecule?
A: Its Activity is 0%.

Q: And the MIC50 (Bacteroides caccae [3])?
A: Its MIC50 is 0.25 µg/mL (≈ 0.652 µM).

Q: What about the MIC90 (Bacteroides caccae [3]) of the same molecule?
A: The MIC90 was 2 µg/mL (≈ 5.22 µM).

Q: And the Activity [4]?
A: The Activity was 0%.

Q: And the MIC50 (Bacteroides fragilis [5])?
A: The MIC50 was 0.25 µg/mL (≈ 0.652 µM).

Q: What about the MIC90 (Bacteroides fragilis [5]) of the same molecule?
A: The MIC90 was 1 µg/mL (≈ 2.61 µM).

Q: And the Activity (Bacteroides fragilis [6])?
A: The Activity was 1.5%.

Q: What about the MIC50 (Bacteroides ovatus [7]) of the same molecule?
A: Its MIC50 is 0.5 µg/mL (≈ 1.3 µM).

Q: And the MIC90 (Bacteroides ovatus [7])?
A: The MIC90 was 2 µg/mL (≈ 5.22 µM).

Q: And the Activity (Bacteroides ovatus [8])?
A: Its Activity is 0%.

Q: What about the MIC50 [9] of the same molecule?
A: The MIC50 was 0.5 µg/mL (≈ 1.3 µM).

Q: And the MIC90 [9]?
A: The MIC90 was 2 µg/mL (≈ 5.22 µM).

Q: What about the Activity [10] of the same molecule?
A: Its Activity is 0%.

Q: And the MIC50 (Bacteroides uniformis [11])?
A: The MIC50 was 0.25 µg/mL (≈ 0.652 µM).

Q: And the MIC90 (Bacteroides uniformis [11])?
A: Its MIC90 is 0.5 µg/mL (≈ 1.3 µM).

Q: What about the Activity (Bacteroides uniformis [12]) of the same molecule?
A: The Activity was 0%.

Q: And the MIC50 (Phocaeicola vulgatus [13])?
A: The MIC50 was 0.5 µg/mL (≈ 1.3 µM).

Q: And the MIC90 (Phocaeicola vulgatus [13])?
A: The MIC90 was 2 µg/mL (≈ 5.22 µM).

Q: And the Activity (Phocaeicola vulgatus [14])?
A: The Activity was 0%.

Q: And the MIC50 (Bacteroides eggerthii [15])?
A: The MIC50 was 0.25 µg/mL (≈ 0.652 µM).

Q: And the MIC90 (Bacteroides eggerthii [15])?
A: The MIC90 was 1 µg/mL (≈ 2.61 µM).

Q: What about the Activity (Bacteroides eggerthii [16]) of the same molecule?
A: Its Activity is 0%.

Q: And the MIC50 (Parabacteroides merdae [17])?
A: Its MIC50 is 0.25 µg/mL (≈ 0.652 µM).

Q: What about the MIC90 (Parabacteroides merdae [17]) of the same molecule?
A: Its MIC90 is 1 µg/mL (≈ 2.61 µM).

Q: What about the Activity (Parabacteroides merdae [18]) of the same molecule?
A: Its Activity is 0%.

Q: And the MIC50 (Bacteroides nordii [19])?
A: The MIC50 was 0.25 µg/mL (≈ 0.652 µM).

Q: What about the MIC90 (Bacteroides nordii [19]) of the same molecule?
A: The MIC90 was 1 µg/mL (≈ 2.61 µM).

Q: And the Activity (Bacteroides nordii [20])?
A: Its Activity is 0%.

Q: And the MIC (Clostridioides difficile)?
A: Its MIC is 1 µg/mL (≈ 2.61 µM).

Q: And the MIC (Clostridium perfringens)?
A: The MIC was 0.06 µg/mL (≈ 0.156 µM).

Q: And the MIC50 (Clostridium perfringens)?
A: The MIC50 was 0.06 µg/mL (≈ 0.156 µM).

Q: And the MIC90 (Clostridium perfringens)?
A: The MIC90 was 0.125 µg/mL (≈ 0.326 µM).

Q: And the MIC50 ([Clostridium] innocuum [21])?
A: The MIC50 was 2 µg/mL (≈ 5.22 µM).

Q: And the MIC90 ([Clostridium] innocuum [21])?
A: The MIC90 was 2 µg/mL (≈ 5.22 µM).

Q: What about the Activity ([Clostridium] innocuum [22]) of the same molecule?
A: The Activity was 0%.

Q: What about the MIC50 [23] of the same molecule?
A: Its MIC50 is 2 µg/mL (≈ 5.22 µM).

Q: What about the MIC90 [23] of the same molecule?
A: Its MIC90 is 2 µg/mL (≈ 5.22 µM).

Q: What about the MIC50 (Clostridium subterminale) of the same molecule?
A: The MIC50 was 2 µg/mL (≈ 5.22 µM).

Q: And the MIC90 (Clostridium subterminale)?
A: The MIC90 was 2 µg/mL (≈ 5.22 µM).

Q: What about the MIC50 (Clostridium tertium) of the same molecule?
A: Its MIC50 is 2 µg/mL (≈ 5.22 µM).

Q: And the MIC90 (Clostridium tertium)?
A: The MIC90 was 2 µg/mL (≈ 5.22 µM).

Q: What about the MIC50 (Finegoldia magna [24]) of the same molecule?
A: Its MIC50 is 0.125 µg/mL (≈ 0.326 µM).

Q: And the MIC90 (Finegoldia magna [24])?
A: The MIC90 was 0.125 µg/mL (≈ 0.326 µM).

Q: What about the Activity (Finegoldia magna [25]) of the same molecule?
A: Its Activity is 0%.

Q: What about the MIC50 [26] of the same molecule?
A: The MIC50 was 0.125 µg/mL (≈ 0.326 µM).

Q: What about the MIC90 [26] of the same molecule?
A: Its MIC90 is 0.5 µg/mL (≈ 1.3 µM).

Q: What about the Activity [27] of the same molecule?
A: Its Activity is 0%.

Q: And the MIC50 (Parvimonas micra)?
A: Its MIC50 is 0.125 µg/mL (≈ 0.326 µM).

Q: What about the MIC90 (Parvimonas micra) of the same molecule?
A: The MIC90 was 0.5 µg/mL (≈ 1.3 µM).

Q: What about the MIC50 (Anaerococcus prevotii) of the same molecule?
A: Its MIC50 is 0.125 µg/mL (≈ 0.326 µM).

Q: And the MIC90 (Anaerococcus prevotii)?
A: The MIC90 was 0.5 µg/mL (≈ 1.3 µM).

Q: What about the MIC50 (Peptostreptococcus sp.) of the same molecule?
A: The MIC50 was 0.125 µg/mL (≈ 0.326 µM).

Q: What about the MIC90 (Peptostreptococcus sp.) of the same molecule?
A: The MIC90 was 0.5 µg/mL (≈ 1.3 µM).

Q: And the MIC (Cutibacterium acnes [28])?
A: The MIC was 0.06 µg/mL (≈ 0.156 µM).

Q: What about the MIC50 (Cutibacterium acnes [28]) of the same molecule?
A: The MIC50 was 0.06 µg/mL (≈ 0.156 µM).

Q: And the MIC90 (Cutibacterium acnes [28])?
A: Its MIC90 is 0.06 µg/mL (≈ 0.156 µM).

Q: What about the Activity (Cutibacterium acnes [29]) of the same molecule?
A: Its Activity is 0%.

Q: And the MIC (Propionibacterium [30])?
A: The MIC was 0.06 µg/mL (≈ 0.156 µM).

Q: And the MIC50 (Propionibacterium [30])?
A: The MIC50 was 0.06 µg/mL (≈ 0.156 µM).

Q: What about the MIC90 (Propionibacterium [30]) of the same molecule?
A: The MIC90 was 0.25 µg/mL (≈ 0.652 µM).

Q: And the Activity (Propionibacterium [31])?
A: The Activity was 0%.
